Consider 17 molecules from ChEMBL document CHEMBL1149120, “Discovery of potent inhibitors of dihydroneopterin aldolase using CrystaLEAD high-throughput X-ray crystallographic screening and structure-directed lead optimization” (J Med Chem, 2004).

In general, IC50 refers to the point on the concentration scale where inhibition reaches its midpoint. The low end stands for greater potency, the high end for weaker potency.

The test can be described thus: Inhibition of Staphylococcus aureus 7,8-dihydroneopterin aldolase. In outline: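 DHNA expressed in E. coli BL21(DE3) and purified by DEAE, Q-Sepharose and S300 chromatography; 50 nM enzyme with 4 µM 7,8-dihydroneopterin in 20 mM HEPES pH 7.4, 150 mM NaCl, ambient temperature (~29 °C). IC50 is the concentration halving the initial rate.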

`Nc1nc(O)c2nn(-c3cccc(C(=O)NCc4ccc5c(c4)OCO5)c3)nc2n1` had an IC50 of 310 nM. `Cn1c(N)nc(-c2ccccc2)c(Br)c1=O` displayed an IC50 of 38000 nM.

For `Nc1nc(O)c2nn(-c3cccc(C(=O)NCc4ccc(Oc5ccccc5)cc4)c3)nc2n1`, the concentration for half-maximal inhibition (IC50) stood at 22000 nM.

Turning to `Nc1nc(O)c2nn(-c3cccc(C(=O)NCc4ccc5c(c4)CCO5)c3)nc2n1`, 550 nM corresponded to half-maximal inhibition (IC50).

With `Nc1nc(O)c2nn(-c3cccc(C(=O)NCCCO)c3)nc2n1`, half-maximal inhibition (IC50) was put at 2300 nM. As to `CC(C)(CO)CNC(=O)c1cccc(-n2nc3nc(N)nc(O)c3n2)c1`, it took 730 nM to reach half-maximal inhibition (IC50).

Turning to `Nc1nc(O)c2nn(-c3cccc(C(=O)NC[C@H]4CCCC[C@@H]4O)c3)nc2n1`, the IC50 stood at 320 nM.

The molecule `Nc1nc(O)c2nn(-c3cccc(C(=O)NC[C@H]4CCCC[C@H]4O)c3)nc2n1` displayed an IC50 of 410 nM.

With `Nc1nc(O)c2nn(-c3cccc(C(=O)NCC4(O)CCCCC4)c3)nc2n1`, the IC50 came to 740 nM. The result for `Nc1nc(O)c2cc(N(C=O)Cc3ccc(Cl)c(Cl)c3)ccc2n1` reads 600 nM. The figure for `NC1=NC(=O)C2N=C(S)N=C2N1` (configuration not stated) is 1000 nM. The result for `Nc1nc(O)c2nn(-c3cccc(C(=O)NCc4cc(C(F)(F)F)cc(C(F)(F)F)c4)c3)nc2n1` reads 1000 nM; that for `CCC(CO)(CO)CNC(=O)c1cccc(-n2nc3nc(N)nc(O)c3n2)c1`, 950 nM; that for `Nc1nc(O)c2nn(-c3cccc(C(=O)NC[C@@H]4CCCCC[C@H]4O)c3)nc2n1`, 350 nM. Regarding `Nc1nc(O)c2nn(-c3cccc(C(=O)NCCCCO)c3)nc2n1`, the IC50 came out at 2000 nM. In turn, `Cc1nc(N)nc(O)c1N(Cc1ccc(Cl)c(Cl)c1)N=O` registered a half-maximal inhibitory concentration (IC50) of 1300 nM. The molecule `Nc1nc(O)c2nn(-c3cccc(C(=O)NCc4ccc(-c5ccccc5)cc4)c3)nc2n1` displayed an IC50 of 25000 nM.
